Laboratory results from ChEMBL document CHEMBL4765319, “Identification of a new series of flavopiridol-like structures as kinase inhibitors with high cytotoxic potency” (Eur J Med Chem, 2020).

Legend:
[1] = biological target: T1, CDK2/Cyclin A2 (Homo sapiens) (UniProt P24941+P20248); assay: Inhibition of human CDK2/cyclin A assessed as residual activity at 10 uM in presence of ATP by ADP-glo luminescent assay relative to control; format: protein-complex assay
Procedure, shortened: (§1)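 Human kinases assayed by ADP-Glo luminescence with 10 μM ATP, compound at 10 or 1 μM. Activity is expressed as % of maximal activity relative to a DMSO control, mean n = 2.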

[2] = biological target: T1, CDK2/Cyclin A2 (Homo sapiens); assay: Inhibition of human CDK2/cyclin A assessed as residual activity at 1 uM in presence of ATP by ADP-glo luminescent assay relative to control; format: protein-complex assay; procedure, shortened: as §1
[3] = biological target: T2, Cyclin-dependent kinase 5/CDK5 activator 1 (Homo sapiens) (UniProt Q00535+Q15078); assay: Inhibition of human CDK5/p25 assessed as residual activity at 10 uM in presence of ATP by ADP-glo luminescent assay relative to control; format: protein-complex assay; procedure, shortened: as §1
T2 sequence (Q00535 whole entry): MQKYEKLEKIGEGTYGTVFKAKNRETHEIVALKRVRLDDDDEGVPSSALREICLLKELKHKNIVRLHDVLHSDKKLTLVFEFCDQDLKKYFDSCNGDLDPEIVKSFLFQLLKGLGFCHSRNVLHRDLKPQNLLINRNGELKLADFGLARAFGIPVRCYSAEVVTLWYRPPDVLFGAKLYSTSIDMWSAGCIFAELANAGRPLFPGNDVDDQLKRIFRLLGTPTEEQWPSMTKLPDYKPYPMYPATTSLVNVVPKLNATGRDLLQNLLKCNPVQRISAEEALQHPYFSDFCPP
T2 sequence (Q15078 99-307 partner limits assumed): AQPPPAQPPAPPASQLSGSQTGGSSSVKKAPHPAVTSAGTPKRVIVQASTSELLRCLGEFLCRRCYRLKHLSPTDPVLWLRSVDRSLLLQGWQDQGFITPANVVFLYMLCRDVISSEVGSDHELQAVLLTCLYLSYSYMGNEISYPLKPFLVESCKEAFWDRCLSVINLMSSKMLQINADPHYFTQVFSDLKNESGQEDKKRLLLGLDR

[4] = biological target: T2, Cyclin-dependent kinase 5/CDK5 activator 1 (Homo sapiens); assay: Inhibition of human CDK5/p25 assessed as residual activity at 1 uM in presence of ATP by ADP-glo luminescent assay relative to control; format: protein-complex assay; procedure, shortened: as §1
[5] = biological target: T3, CDK9/cyclin T1 (Homo sapiens) (UniProt O60563+P50750); assay: Inhibition of human CDK9/cyclin T assessed as residual activity at 10 uM in presence of ATP by ADP-glo luminescent assay relative to control; format: protein-complex assay; procedure, shortened: as §1
[6] = biological target: T3, CDK9/cyclin T1 (Homo sapiens); assay: Inhibition of human CDK9/cyclin T assessed as residual activity at 1 uM in presence of ATP by ADP-glo luminescent assay relative to control; format: protein-complex assay; procedure, shortened: as §1
[7] = biological target: T4, Glycogen synthase kinase-3 beta (Homo sapiens, UniProt P49841); assay: Inhibition of human GSK3beta assessed as residual activity at 10 uM in presence of ATP by ADP-glo luminescent assay relative to control; procedure, shortened: as §1
Target sequence in this assay (P49841 whole entry, looked up): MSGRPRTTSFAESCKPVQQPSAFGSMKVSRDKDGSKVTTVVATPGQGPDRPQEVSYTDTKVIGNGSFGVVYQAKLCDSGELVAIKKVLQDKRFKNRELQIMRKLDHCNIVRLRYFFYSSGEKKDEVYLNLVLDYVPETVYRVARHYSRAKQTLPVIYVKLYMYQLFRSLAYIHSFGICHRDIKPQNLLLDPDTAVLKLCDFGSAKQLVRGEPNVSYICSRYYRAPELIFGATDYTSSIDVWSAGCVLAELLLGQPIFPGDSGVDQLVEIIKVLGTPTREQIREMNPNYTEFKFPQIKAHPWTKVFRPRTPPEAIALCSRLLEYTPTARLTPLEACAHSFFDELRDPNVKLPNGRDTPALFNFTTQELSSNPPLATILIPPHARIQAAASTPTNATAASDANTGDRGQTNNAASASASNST

[8] = biological target: T4, Glycogen synthase kinase-3 beta; assay: Inhibition of human GSK3beta assessed as residual activity at 1 uM in presence of ATP by ADP-glo luminescent assay relative to control; procedure, shortened: as §1
Target sequence in this assay (P49841 whole entry, looked up): as above

Leishmania major [9] = assay: Inhibition of Leishmania major CK1 assessed as residual activity at 10 uM in presence of ATP by ADP-glo luminescent assay relative to control
Leishmania major [10] = assay: Inhibition of Leishmania major CK1 assessed as residual activity at 1 uM in presence of ATP by ADP-glo luminescent assay relative to control
Plasmodium falciparum [11] = assay: Inhibition of Plasmodium falciparum GSK3 assessed as residual activity at 10 uM in presence of ATP by ADP-glo luminescent assay relative to control
Procedure, shortened: (§2)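 Recombinant P. falciparum GSK3, bacterially expressed, in buffer A (10 mM MgCl2, 1 mM EGTA, 1 mM DTT, 25 mM Tris-HCl pH 7.5, 50 μg/ml heparin). Substrate 0.010 μg/μl GS-1 peptide, 10 μM ATP, ADP-Glo luminescence. Compound at 10 or 1 μM; % residual activity vs DMSO control, mean n = 2.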

Plasmodium falciparum [12] = assay: Inhibition of Plasmodium falciparum GSK3 assessed as residual activity at 1 uM in presence of ATP by ADP-glo luminescent assay relative to control; procedure, shortened: as §2
Sus scrofa [13] = species on record: Sus scrofa; assay: Inhibition of porcine CK1delta/epsilon assessed as residual activity at 10 uM in presence of ATP by ADP-glo luminescent assay relative to control
Sus scrofa [14] = species on record: Sus scrofa; assay: Inhibition of porcine CK1delta/epsilon assessed as residual activity at 1 uM in presence of ATP by ADP-glo luminescent assay relative to control
Sus scrofa [15] = species on record: Sus scrofa; assay: Inhibition of porcine GSK3alpha/beta assessed as residual activity at 10 uM in presence of ATP by ADP-glo luminescent assay relative to control
Procedure, shortened: (§3)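 Porcine brain GSK3α/β, native and affinity-purified. Assayed by ADP-Glo luminescence with 10 μM ATP and 0.010 μg/μl GS-1 peptide substrate. Buffer A: 10 mM MgCl2, 1 mM EGTA, 1 mM DTT, 25 mM Tris-HCl pH 7.5, 50 μg/ml heparin. Compound tested at 10 or 1 μM. Result is % of maximal activity versus DMSO control, mean of n = 2.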

Sus scrofa [16] = species on record: Sus scrofa; assay: Inhibition of porcine GSK3alpha/beta assessed as residual activity at 1 uM in presence of ATP by ADP-glo luminescent assay relative to control; procedure, shortened: as §3
CDK2/Cyclin A2 = CDK2/Cyclin A2 (Homo sapiens, UniProt P24941); assay: Inhibition of human CDK2/cyclin A in presence of ATP by ADP-glo luminescent assay; format: protein-complex assay
Procedure, shortened: (§4)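 Human kinases tested over roughly 0.0003–10 μM by ADP-Glo luminescence with 10 μM ATP, in duplicate. IC50 is taken from dose-response curves.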

[17] = biological target: Cyclin-dependent kinase 5/CDK5 activator 1 (Homo sapiens, UniProt Q00535); assay: Inhibition of human CDK5/p25 in presence of ATP by ADP-glo luminescent assay; format: protein-complex assay; procedure, shortened: as §4
Sequence of Cyclin-dependent kinase 5/CDK5 activator 1 (Q00535 whole entry): as the sequence (Q00535 whole entry) above
Sequence of Cyclin-dependent kinase 5/CDK5 activator 1 (Q15078 whole entry, further chain): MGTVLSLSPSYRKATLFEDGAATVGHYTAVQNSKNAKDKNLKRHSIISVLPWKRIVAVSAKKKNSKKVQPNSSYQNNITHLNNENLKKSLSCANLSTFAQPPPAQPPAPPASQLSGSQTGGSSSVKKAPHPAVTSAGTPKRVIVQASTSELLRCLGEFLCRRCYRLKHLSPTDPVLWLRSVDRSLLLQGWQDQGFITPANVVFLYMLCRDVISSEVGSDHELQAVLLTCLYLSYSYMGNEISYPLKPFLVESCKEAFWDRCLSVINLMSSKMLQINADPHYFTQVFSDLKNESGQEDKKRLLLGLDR

CDK9/cyclin T1 = CDK9/cyclin T1 (Homo sapiens, UniProt P50750); assay: Inhibition of human CDK9/cyclin T in presence of ATP by ADP-glo luminescent assay; format: protein-complex assay; procedure, shortened: as §4
Sequence of CDK9/cyclin T1 (O60563 whole entry): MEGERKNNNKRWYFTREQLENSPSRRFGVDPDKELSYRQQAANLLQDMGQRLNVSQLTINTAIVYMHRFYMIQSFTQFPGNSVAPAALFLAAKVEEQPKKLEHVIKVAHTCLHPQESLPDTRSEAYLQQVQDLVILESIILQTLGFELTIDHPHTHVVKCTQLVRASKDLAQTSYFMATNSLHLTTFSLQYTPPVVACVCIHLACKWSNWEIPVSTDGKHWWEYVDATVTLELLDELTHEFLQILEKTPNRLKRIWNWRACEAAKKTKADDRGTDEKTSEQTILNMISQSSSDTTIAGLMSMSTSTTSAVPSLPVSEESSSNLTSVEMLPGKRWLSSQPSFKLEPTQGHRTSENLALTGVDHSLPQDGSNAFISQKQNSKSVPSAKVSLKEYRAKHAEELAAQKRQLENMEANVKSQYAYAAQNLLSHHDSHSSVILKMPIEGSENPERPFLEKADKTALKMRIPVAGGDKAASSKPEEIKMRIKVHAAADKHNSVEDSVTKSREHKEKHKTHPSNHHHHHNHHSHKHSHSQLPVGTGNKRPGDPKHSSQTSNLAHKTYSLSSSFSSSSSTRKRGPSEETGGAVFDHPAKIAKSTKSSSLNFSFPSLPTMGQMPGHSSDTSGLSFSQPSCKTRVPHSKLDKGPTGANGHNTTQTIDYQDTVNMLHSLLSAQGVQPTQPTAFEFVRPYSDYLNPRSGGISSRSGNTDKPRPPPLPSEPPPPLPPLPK
Sequence of CDK9/cyclin T1 (P50750 whole entry): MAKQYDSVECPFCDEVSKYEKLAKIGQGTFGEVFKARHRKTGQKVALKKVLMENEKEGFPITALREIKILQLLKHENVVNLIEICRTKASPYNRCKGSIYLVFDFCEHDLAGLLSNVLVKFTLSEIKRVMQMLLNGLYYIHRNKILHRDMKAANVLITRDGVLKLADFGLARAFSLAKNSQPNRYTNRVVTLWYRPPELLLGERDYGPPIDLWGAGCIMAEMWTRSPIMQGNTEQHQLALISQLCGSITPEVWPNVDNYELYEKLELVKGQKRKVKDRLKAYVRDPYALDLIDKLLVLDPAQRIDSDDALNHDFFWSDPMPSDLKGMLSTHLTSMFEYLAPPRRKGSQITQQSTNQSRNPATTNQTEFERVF

[18] = biological target: T4, Glycogen synthase kinase-3 beta; assay: Inhibition of human GSK3beta in presence of ATP by ADP-glo luminescent assay; procedure, shortened: as §4
Target sequence in this assay (P49841 whole entry): as the sequence (P49841 whole entry, looked up) above

PC-3 = assay: Antiproliferative activity against human PC-3 cells assessed as reduction in cell viability incubated for 72 hrs by CellTiter-Blue fluorescence assay; settings: PC-3, 72 h
SK-OV-3 = assay: Antiproliferative activity against human SKOV3 cells assessed as reduction in cell viability incubated for 72 hrs by CellTiter-Blue fluorescence assay; settings: SK-OV-3, 72 h
NCI-N87 = assay: Antiproliferative activity against human NCI-N87 cells assessed as reduction in cell viability incubated for 72 hrs by CellTiter-Blue fluorescence assay; settings: NCI-N87, 72 h
SK-BR-3 = assay: Antiproliferative activity against human SK-BR-3 cells assessed as reduction in cell viability incubated for 72 hrs by CellTiter-Blue fluorescence assay; settings: SK-BR-3, 72 h
HCT-116 = assay: Antiproliferative activity against human HCT-116 cells assessed as reduction in cell viability incubated for 72 hrs by CellTiter-Blue fluorescence assay; settings: HCT-116, 72 h
MIA PaCa-2 = assay: Antiproliferative activity against human MIA PaCa-2 cells assessed as reduction in cell viability incubated for 72 hrs by CellTiter-Blue fluorescence assay; settings: MIA PaCa-2, 72 h
K562 = assay: Antiproliferative activity against human K562 cells assessed as reduction in cell viability incubated for 72 hrs by CellTiter-Blue resazurin fluorescence assay; settings: K562, 72 h

| SMILES | Activity [1] [%] | Activity [2] [%] | Activity [3] [%] | Activity [4] [%] | Activity [5] [%] | Activity [6] [%] | Activity [7] [%] | Activity [8] [%] | Activity (Leishmania major [9]) [%] | Activity (Leishmania major [10]) [%] | Activity (Plasmodium falciparum [11]) [%] | Activity (Plasmodium falciparum [12]) [%] | Activity (Sus scrofa [13]) [%] | Activity (Sus scrofa [14]) [%] | Activity (Sus scrofa [15]) [%] | Activity (Sus scrofa [16]) [%] | IC50 (CDK2/Cyclin A2) [nM] | IC50 [17] [nM] | IC50 (CDK9/cyclin T1) [nM] | IC50 [18] [nM] | other results |
| --- | --- | --- | --- | --- | --- | --- | --- | --- | --- | --- | --- | --- | --- | --- | --- | --- | --- | --- | --- | --- | --- |
| CN1CC=C(c2c(O)cc(O)c3c(=O)cc(-c4ccc(Sc5nc6ccccc6n5C)cc4)oc23)CC1 | 25 | 51 | 26 | 41 | -4 | -2 | -3 | 31 | 57 | 68 | 79 | 80 | 41 | 83 | 8 | 41 | 349 | 284 | 14 | 160 | IC50 (PC-3): 276 nM; IC50 (SK-OV-3): 344 nM; IC50 (NCI-N87): 391 nM; IC50 (SK-BR-3): 249 nM; IC50 (HCT-116): 219 nM; IC50 (MIA PaCa-2): 361 nM; IC50 (K562): 345 nM |
| CN1CC=C(c2c(O)cc(O)c3c(=O)cc(-c4ccc(Sc5nc6ccccc6[nH]5)cc4)oc23)CC1 | 5 | 35 | 4 | 14 | 10 | 8 | -8 | 6 | 40 | 99 | 54 | 85 | 69 | 91 | 11 | 36 | 162 | 121 | 8 | 117 | IC50 (PC-3): 742 nM; IC50 (SK-OV-3): 595 nM; IC50 (NCI-N87): 183 nM; IC50 (SK-BR-3): 254 nM; IC50 (HCT-116): 293 nM; IC50 (MIA PaCa-2): 852 nM; IC50 (K562): 194 nM |
